What is called IC50 is the concentration that gives 50% inhibition.

Data set [1] is described as follows: Cytotoxicity against mouse RAW264.7 cells assessed as cell viability at 13.10 uM by MTT assay. It counts as cell-based. Conditions: read-out: Activity. (In general: Tetrazolium dyes change colour on reduction, which living cells bring about.)
In another data set the test system is RAW264.7. Nature of the data set: Inhibition of LPS-induced nitric oxide production in mouse RAW264.7 cells. In kind it is functional, cell-based. The method, boiled down:
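Compounds were pre-added 30 min before LPS stimulation for 24 h. Supernatant was mixed 1:1 with Griess reagent (1% sulfanilamide, 0.1% naphthylethylenediamine dihydrochloride, 2% phosphoric acid) for 5 min at room temperature. Nitrite was read at OD 550 nm against a NaNO₂ standard curve. IC50 came from dose–inhibition curves, mean of four independent experiments.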

Data set [2] in a line: Cytotoxicity against mouse RAW264.7 cells assessed as cell viability at 3.78 uM by MTT assay. In kind it is cell-based. To be noted: read-out: Activity.
The nature of data set [3]: Selectivity for iNOS to nNOS.
Data set [4] can be described thus: Selectivity for iNOS to eNOS.

For `COc1cc(OC)c(C(=O)/C=C/c2ccc3c(c2)OCO3)c(OC)c1`, the viability at 13.1 µM in data set [1] was 100%. For the same compound, the IC50 with RAW264.7 is 13.1 µM.

Take `CC(=N)NCc1cccc(CN)c1` [1400W]: in data set [2], the viability at 3.78 µM was 82%. Further, the Selectivity ratio came to 200 in data set [3] and 5000 in data set [4]. In the data set with RAW264.7, this compound displayed a concentration for half-maximal inhibition (IC50) of 3.78 µM.

Source of the values: ChEMBL document CHEMBL1141553, “Synthesis and pharmacological activity of chalcones derived from 2,4,6-trimethoxyacetophenone in RAW 264.7 cells stimulated by LPS: quantitative structure-activity relationships” (Bioorg Med Chem, 2008).
